Laboratory results: ChEMBL document CHEMBL4190286, “Modulating the Serotonin Receptor Spectrum of Pulicatin Natural Products” (J Nat Prod, 2017)
Active and inactive are the calls of the source. No cut-off for these calls is given here.

Tests used:
[1] = target: T1, 5-hydroxytryptamine receptor 6 (Homo sapiens, UniProt P50406); assay: Displacement of [3H]-LSD from human 5-HT6 receptor expressed in HEK cells after 90 mins by microbeta scintillation counting analysis; format: cell-based
[2] = target: T2, 5-hydroxytryptamine receptor 5A (Homo sapiens, UniProt P47898); assay: Displacement of [3H]-LSD from human 5-HT5A receptor expressed in Flp-In CHO cells after 90 mins by microbeta scintillation counting analysis; format: cell-based
[3] = target: T3, 5-hydroxytryptamine receptor 7 (Homo sapiens, UniProt P34969); assay: Displacement of [3H]-LSD from human 5-HT7A receptor expressed in HEK cells after 90 mins by microbeta scintillation counting analysis; format: cell-based
[4] = target: T4, 5-hydroxytryptamine receptor 1E (Homo sapiens, UniProt P28566); assay: Displacement of [3H]5-HT from human 5-HT1E receptor expressed in HEK cells after 90 mins by microbeta scintillation counting analysis; format: cell-based
[5] = target: T5, 5-hydroxytryptamine receptor 2C (Homo sapiens, UniProt P28335); assay: Displacement of [3H]-Mesulergine from human 5-HT2C receptor expressed in HEKT cells after 90 mins by microbeta scintillation counting analysis; format: cell-based
T5 sequence (P28335 whole entry): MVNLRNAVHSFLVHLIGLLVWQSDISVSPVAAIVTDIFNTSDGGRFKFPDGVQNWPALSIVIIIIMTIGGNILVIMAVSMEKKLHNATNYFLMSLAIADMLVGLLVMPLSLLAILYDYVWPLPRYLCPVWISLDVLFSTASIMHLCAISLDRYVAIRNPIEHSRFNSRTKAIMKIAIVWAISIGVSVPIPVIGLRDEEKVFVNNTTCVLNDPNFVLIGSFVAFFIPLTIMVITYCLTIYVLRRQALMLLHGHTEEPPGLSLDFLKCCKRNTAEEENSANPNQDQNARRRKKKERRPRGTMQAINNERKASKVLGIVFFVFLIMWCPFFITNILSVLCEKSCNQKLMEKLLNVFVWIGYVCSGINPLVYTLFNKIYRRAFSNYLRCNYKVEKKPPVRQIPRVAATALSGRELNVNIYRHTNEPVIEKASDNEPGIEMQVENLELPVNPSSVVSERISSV

[6] = target: T6, 5-hydroxytryptamine receptor 2A (Homo sapiens, UniProt P28223); assay: Displacement of [3H]Ketanserin from 5-HT2A (unknown origin) receptor after 90 mins by microbeta scintillation counting analysis
[7] = target: T7, 5-hydroxytryptamine receptor 2B (Homo sapiens, UniProt P41595); assay: Displacement of [3H]-LSD from human 5-HT2B receptor expressed in HEK cells after 90 mins by microbeta scintillation counting analysis; format: cell-based
[8] = target: T8, 5-hydroxytryptamine receptor 3A (Homo sapiens, UniProt P46098); assay: Displacement of [3H]-GR65630 from human 5-HT3 receptor expressed in HEKT cells after 90 mins by microbeta scintillation counting analysis; format: cell-based
T8 sequence (P46098 whole entry): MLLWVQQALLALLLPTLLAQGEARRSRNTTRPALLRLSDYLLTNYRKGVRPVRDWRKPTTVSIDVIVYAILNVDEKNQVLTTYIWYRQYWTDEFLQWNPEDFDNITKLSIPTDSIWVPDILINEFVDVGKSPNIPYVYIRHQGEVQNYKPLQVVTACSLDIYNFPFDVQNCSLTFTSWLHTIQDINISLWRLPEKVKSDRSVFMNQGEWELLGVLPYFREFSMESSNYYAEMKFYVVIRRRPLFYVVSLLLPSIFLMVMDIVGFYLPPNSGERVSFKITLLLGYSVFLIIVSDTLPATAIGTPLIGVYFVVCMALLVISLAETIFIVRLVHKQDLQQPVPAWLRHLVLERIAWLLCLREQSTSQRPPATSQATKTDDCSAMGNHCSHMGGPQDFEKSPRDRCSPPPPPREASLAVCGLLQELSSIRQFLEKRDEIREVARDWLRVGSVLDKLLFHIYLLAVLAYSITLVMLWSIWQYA

[9] = target: T9, 5-hydroxytryptamine receptor 1A (Homo sapiens, UniProt P08908); assay: Antagonist activity at 5-HT1A receptor (unknown origin) by Tango assay; format: functional
T9 sequence (P08908 whole entry): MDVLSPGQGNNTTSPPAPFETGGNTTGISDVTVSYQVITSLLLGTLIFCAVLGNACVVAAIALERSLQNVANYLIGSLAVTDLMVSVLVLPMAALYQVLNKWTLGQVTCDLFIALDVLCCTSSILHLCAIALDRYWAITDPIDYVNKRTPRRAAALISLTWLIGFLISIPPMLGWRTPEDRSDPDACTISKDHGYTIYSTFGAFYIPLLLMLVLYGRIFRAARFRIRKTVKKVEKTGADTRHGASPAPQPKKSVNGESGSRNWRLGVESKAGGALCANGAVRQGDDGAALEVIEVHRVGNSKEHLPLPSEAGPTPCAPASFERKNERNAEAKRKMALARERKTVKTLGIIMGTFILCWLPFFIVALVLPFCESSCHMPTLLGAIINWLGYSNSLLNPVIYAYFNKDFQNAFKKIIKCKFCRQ

[10] = target: T7, 5-hydroxytryptamine receptor 2B; assay: Antagonist activity at 5-HT2B receptor (unknown origin) by calcium release assay; format: functional
[11] = target: T3, 5-hydroxytryptamine receptor 7; assay: Antagonist activity at 5-HT7A receptor (unknown origin) by Tango assay
[12] = target: T10, 5-hydroxytryptamine receptor 1D (Homo sapiens, UniProt P28221); assay: Displacement of [3H]5-CT from human 5-HT1D receptor expressed in HEKT cells after 90 mins by microbeta scintillation counting analysis; format: cell-based
Mus musculus [13] = assay: Anticonvulsant activity in ip dosed CF1 mouse assessed as protection against 44 mA current-induced seizure after 1 hr by 6 Hz psychomotor test; format: functional
How it was run: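 Mice received compound intraperitoneally at 10, 30 and 100 mg/kg. At 0.25, 0.5, 1, 2 and 4 h after dosing, four mice per time point were challenged with 32 or 44 mA for 3 s through corneal electrodes to elicit a partial psychomotor seizure. Data are the number of mice protected over the number tested at each time.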

Mus musculus [14] = assay: Anticonvulsant activity in ip dosed CF1 mouse assessed as protection against 44 mA current-induced seizure after 15 mins by 6 Hz psychomotor test; format: functional; conditions: 0.25 h
How it was run: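 Mice received intraperitoneal doses of 10, 30 or 100 mg/kg. At 1/4, 1/2, 1, 2 and 4 h after dosing, four mice per time point were given 44 mA for 3 s through corneal electrodes to elicit a partial psychomotor seizure. The result is the number of mice protected over the number tested.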

[15] = target: T5, 5-hydroxytryptamine receptor 2C; assay: Antagonist activity at 5-HT2C receptor (unknown origin) by calcium release assay; format: functional
[16] = target: T6, 5-hydroxytryptamine receptor 2A; assay: Binding affinity to 5-HT2A receptor (unknown origin) by radioligand binding assay
[17] = target: T4, 5-hydroxytryptamine receptor 1E; assay: Binding affinity to 5-HT1E receptor (unknown origin) by radioligand binding assay
[18] = target: T10, 5-hydroxytryptamine receptor 1D; assay: Binding affinity to 5-HT1D receptor (unknown origin) by radioligand binding assay
[19] = target: T1, 5-hydroxytryptamine receptor 6; assay: Binding affinity to 5-HT6 receptor (unknown origin) by radioligand binding assay
[20] = target: T5, 5-hydroxytryptamine receptor 2C; assay: Binding affinity to 5-HT2C receptor (unknown origin) by radioligand binding assay
[21] = target: T7, 5-hydroxytryptamine receptor 2B; assay: Ratio of IC50 for antagonist activity at 5-HT2B receptor (unknown origin) by calcium release assay to Ki for displacement of [3H]-LSD from human 5-HT2B receptor expressed in baculovirus infected Sf9 cells; format: functional
[22] = target: T8, 5-hydroxytryptamine receptor 3A; assay: Binding affinity to 5-HT3 receptor (unknown origin) by radioligand binding assay
[23] = target: 5-hydroxytryptamine receptor 1B (Homo sapiens, UniProt P28222); assay: Displacement of [3H]-LSD from human 5-HT1B receptor expressed in baculovirus infected Sf9 cells
[24] = target: T7, 5-hydroxytryptamine receptor 2B; assay: Agonist activity at 5-HT2B receptor (unknown origin) by calcium release assay; format: functional
[25] = target: T2, 5-hydroxytryptamine receptor 5A; assay: Binding affinity to 5-HT5A receptor (unknown origin) by radioligand binding assay
[26] = target: T3, 5-hydroxytryptamine receptor 7; assay: Binding affinity to 5-HT7A receptor (unknown origin) by radioligand binding assay

T7 sequence (P41595 whole entry): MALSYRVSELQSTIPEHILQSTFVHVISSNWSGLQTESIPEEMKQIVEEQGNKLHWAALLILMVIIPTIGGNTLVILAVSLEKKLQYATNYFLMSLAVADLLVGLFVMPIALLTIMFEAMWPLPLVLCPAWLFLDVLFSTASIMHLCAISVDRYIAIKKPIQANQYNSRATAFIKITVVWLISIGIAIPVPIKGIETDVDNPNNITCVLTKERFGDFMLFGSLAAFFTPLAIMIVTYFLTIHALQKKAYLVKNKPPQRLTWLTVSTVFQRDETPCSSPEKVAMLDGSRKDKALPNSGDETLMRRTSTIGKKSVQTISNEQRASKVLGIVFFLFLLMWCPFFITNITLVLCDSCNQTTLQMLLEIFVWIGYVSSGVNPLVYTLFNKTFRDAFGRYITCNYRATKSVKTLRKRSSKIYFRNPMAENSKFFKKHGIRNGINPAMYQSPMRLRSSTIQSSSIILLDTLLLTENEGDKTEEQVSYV
T4 sequence (P28566 whole entry): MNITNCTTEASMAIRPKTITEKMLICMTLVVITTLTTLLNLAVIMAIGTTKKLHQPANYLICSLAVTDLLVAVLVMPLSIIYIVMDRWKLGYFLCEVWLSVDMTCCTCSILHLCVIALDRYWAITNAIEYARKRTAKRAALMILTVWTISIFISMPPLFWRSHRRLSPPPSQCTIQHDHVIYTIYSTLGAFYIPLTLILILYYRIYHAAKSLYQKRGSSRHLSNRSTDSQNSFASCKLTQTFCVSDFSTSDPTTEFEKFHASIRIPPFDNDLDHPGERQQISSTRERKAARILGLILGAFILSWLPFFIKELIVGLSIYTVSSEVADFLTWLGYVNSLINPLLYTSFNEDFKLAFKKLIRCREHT
T10 sequence (P28221 whole entry): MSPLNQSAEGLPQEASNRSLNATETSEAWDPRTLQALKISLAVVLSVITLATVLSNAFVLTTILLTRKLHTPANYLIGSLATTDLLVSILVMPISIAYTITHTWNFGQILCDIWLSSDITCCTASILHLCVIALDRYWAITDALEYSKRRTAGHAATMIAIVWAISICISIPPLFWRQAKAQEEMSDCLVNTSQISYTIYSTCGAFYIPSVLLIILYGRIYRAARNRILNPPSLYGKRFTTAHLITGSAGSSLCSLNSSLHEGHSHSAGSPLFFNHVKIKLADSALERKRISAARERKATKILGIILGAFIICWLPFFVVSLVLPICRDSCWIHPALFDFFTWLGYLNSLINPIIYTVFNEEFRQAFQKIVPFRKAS
T2 sequence (P47898 whole entry): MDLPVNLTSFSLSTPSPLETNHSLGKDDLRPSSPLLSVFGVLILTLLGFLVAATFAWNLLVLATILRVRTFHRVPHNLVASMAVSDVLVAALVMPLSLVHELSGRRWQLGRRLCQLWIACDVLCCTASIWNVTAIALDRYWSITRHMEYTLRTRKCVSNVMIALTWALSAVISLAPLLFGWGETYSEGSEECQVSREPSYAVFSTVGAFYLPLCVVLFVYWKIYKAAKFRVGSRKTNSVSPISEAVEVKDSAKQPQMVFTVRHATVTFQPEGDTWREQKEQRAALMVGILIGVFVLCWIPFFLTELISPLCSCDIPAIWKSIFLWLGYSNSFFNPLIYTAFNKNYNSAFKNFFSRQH
T3 sequence (P34969 whole entry): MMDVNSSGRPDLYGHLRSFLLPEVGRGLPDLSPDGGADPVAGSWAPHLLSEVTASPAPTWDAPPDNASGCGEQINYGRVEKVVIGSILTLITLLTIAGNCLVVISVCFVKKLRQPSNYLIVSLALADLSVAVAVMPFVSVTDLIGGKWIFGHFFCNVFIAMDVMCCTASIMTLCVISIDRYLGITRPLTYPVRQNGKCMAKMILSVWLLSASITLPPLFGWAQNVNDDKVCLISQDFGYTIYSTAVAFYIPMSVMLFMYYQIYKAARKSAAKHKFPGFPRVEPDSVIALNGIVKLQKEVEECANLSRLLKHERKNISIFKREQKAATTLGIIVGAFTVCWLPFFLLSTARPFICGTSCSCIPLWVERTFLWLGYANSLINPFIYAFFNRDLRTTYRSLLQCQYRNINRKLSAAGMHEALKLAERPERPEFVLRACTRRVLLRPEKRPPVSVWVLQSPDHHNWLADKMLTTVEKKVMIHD
T1 sequence (P50406 whole entry): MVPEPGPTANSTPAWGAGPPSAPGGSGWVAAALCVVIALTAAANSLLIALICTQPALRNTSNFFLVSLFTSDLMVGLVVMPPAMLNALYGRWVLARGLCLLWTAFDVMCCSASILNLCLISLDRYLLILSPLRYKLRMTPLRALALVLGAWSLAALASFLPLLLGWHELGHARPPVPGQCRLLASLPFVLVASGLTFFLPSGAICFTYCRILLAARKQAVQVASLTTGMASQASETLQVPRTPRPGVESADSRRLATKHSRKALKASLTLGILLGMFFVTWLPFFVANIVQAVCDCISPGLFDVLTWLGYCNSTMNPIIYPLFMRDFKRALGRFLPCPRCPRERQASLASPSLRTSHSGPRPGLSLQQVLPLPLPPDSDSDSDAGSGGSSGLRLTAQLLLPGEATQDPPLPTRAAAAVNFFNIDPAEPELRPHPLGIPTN
T6 sequence (P28223 whole entry): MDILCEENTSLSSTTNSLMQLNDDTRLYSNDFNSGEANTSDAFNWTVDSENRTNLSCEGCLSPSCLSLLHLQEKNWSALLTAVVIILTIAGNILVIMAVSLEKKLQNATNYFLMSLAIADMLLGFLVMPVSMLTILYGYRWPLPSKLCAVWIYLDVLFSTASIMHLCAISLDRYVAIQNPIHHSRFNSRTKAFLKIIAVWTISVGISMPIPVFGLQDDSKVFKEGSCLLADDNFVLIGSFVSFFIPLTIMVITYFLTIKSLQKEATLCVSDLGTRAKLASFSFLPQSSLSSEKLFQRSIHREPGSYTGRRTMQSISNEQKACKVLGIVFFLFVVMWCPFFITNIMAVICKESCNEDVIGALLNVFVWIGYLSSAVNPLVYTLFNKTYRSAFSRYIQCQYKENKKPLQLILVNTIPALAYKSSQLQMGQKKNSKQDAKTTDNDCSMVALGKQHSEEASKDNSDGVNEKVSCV
Sequence of 5-hydroxytryptamine receptor 1B (P28222 whole entry): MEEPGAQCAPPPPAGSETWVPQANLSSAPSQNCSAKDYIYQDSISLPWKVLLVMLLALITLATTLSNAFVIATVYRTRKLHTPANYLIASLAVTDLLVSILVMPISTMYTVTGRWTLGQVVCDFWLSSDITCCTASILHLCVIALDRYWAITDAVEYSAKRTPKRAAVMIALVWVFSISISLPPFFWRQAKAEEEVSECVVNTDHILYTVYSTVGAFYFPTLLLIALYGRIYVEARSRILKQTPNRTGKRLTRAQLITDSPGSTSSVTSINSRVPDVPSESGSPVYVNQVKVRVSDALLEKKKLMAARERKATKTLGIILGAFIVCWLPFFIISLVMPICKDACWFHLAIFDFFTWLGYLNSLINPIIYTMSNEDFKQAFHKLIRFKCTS

Structure (SMILES)	Ki [1]	Ki [2]	Ki [3]	Ki [4]	Ki [5]	Ki [6]	Ki [7]	Ki [8]	IC50 [9]	IC50 [10]	Ki [12]	other results
C[C@@H]1SC(c2ccccc2)=N[C@H]1Cc1c[nH]cn1 (relative stereo)	> 10 µM	> 10 µM	> 10 µM	> 10 µM	1.2 µM	5.8 µM	0.38 µM	0.15 µM	> 10 µM	10 µM	0.8 µM	IC50 [11]: > 10 µM
CCCC(CCC)C(=O)O [VALPROIC ACID]												ED50 (Mus musculus [13]): 310 mg/kg
CCC1(C)CC(=O)NC1=O (stereo not drawn) [ETHOSUXIMIDE]												ED50 (Mus musculus [14]): > 600 mg/kg
C[C@@H]1SC(c2ccccc2O)=N[C@H]1Cc1c[nH]cn1 (racemic)	2.6 µM	> 10 µM	3.6 µM	> 10 µM	0.14 µM	1.4 µM	0.047 µM	0.24 µM	> 10 µM	0.8 µM	2 µM	IC50 [15]: 6.8 µM
C[C@@H]1SC(c2ccccc2O)=N[C@@H]1CO [PULICATIN A]										30 µM		Ki [16]: > 10 µM; Ki [17]: > 10 µM; Ki [18]: > 10 µM; Ki [19]: > 10 µM; Ki [20]: > 10 µM; Ratio [21]: 50 to 140; Ki [22]: > 10 µM; Ki [23]: > 10 µM; Activity [24]: inactive; Ki [25]: > 10 µM; Ki [26]: > 10 µM
